The results in this text go back to PubChem BioAssay.

Experiment [1] can be described thus: OD615 S. cerevisiae growth inhibition, permissive medium, pilot counter-assay, permissive growth control for S. cerevisiae lifespan shortening project (AID 705). The following applies: OD615, 24 h, at 10 µM, active compounds read high. An outline of the steps: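 System: S. cerevisiae with engineered DeaD lifespan system / Measured by: absorbance (optical density) at 615 nm / Read-out: reduction in yeast growth (OD615) / Times: 4 h cell pre-growth, 24 h exposure at 30 °C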

Experiment [2] is described as follows: Restrictive medium S. cerevisiae growth inhibition, OD615, pilot screen of yeast lifespan reduction project, restrictive growth control (AID 706;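 active = growth inhibition above a set limit, 3 SD over mean compound inhibition, in both replicates, cut at about 43% in these data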;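 note: modified DeaD lifespan yeast strain shifted to restrictive glucose medium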). Conditions: OD615, 48 h, at 10 µM, active compounds read high. The gist of the method:
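System: Engineered S. cerevisiae DeaD strain | Buffer or medium: Glucose-based CSMM-D restrictive medium | Schedule: 4 h pre-incubation, 48 h exposure at 30 °C | Technique: Optical density at 615 nm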

A short description of experiment [3]: viability gain of MRP-1-high H69AR cells under doxorubicin, pilot screen, MRP-1 activator project, CellTiter-Glo, duplicate (AID 807;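 active = viability increase at or above a cutoff of the median across tested compounds plus 3 SD, cut at about 8.5% in these data, passing the limit was not always enough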;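 note: compound pretreatment 18-22 h then 72 h combined with doxorubicin; 0% = doxorubicin alone and 100% = vehicle without doxorubicin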). Conditions: H69AR viability with doxorubicin, CellTiter-Glo luminescence; at 10 µM; active compounds read high. Background: In ATP-based viability assays light output follows the ATP content of the culture.
Experiment [4] is described as follows: growth suppression of beta-catenin knockout HCT116, pilot screen, human colon tumor cells (AID 823;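 active = cell viability at or below a set limit in both duplicate runs, the limit being the all-compound median minus 4 SD, cut at about 23% in these data, passing the limit was not always enough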;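 note: 0% = wells killed by 20 µM Hyamine and 100% = untreated DMSO cell wells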). Conditions: CellTiter-Glo, 60 h, at 10 µM, active compounds read low.
Experiment [5] can be described thus: growth suppression of PTEN-deleted HCT116, pilot screen, cell-based, HCT116 clonal line, CellTiter-Glo (AID 824;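 active = viability at or below 27.92% in each of two runs, the all-compound median minus 4 SD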;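 note: 0% = 20 µM Hyamine control and 100% = vehicle cell control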). The following applies: 60 h, at 10 µM, active compounds read low.
Experiment [6] is described as follows: inhibitors of the yeast RAM network, pilot screen, dse1pr::URA3 reporter, 5-FOA selection (AID 869;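 active = inhibition over a set limit, the all-compound mean plus 3 SD, in both replicate runs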;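 note: 0% = DMSO wells with no growth and 100% = 10 µM 1-NA-PP1 with full growth; RAM network block rescues cells from 5-FOA so hits raise OD615 growth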). Conditions: S. cerevisiae dse1pr::URA3 5-FOA growth, OD615, 2 d; at 10 µM; active compounds read high; strain carries analog-sensitive mutant Cbk1 kinase.
Experiment [7] in a line: RAM signaling pathway blockade in yeast – S. cerevisiae, Pdr1DBD-CYC8 efflux-inhibited sensitized strain, primary screen (AID 1298;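 active = RAM network inhibition above 8.4% in each of two replicates, 3 SD over the compound average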;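 note: 0% = DMSO untreated cells without growth and 100% = 10 µM 1-NA-PP1 full growth; higher means more yeast growth rescued from 5-FOA killing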). The following applies: S. cerevisiae cbk1-as DSE1-URA3 strain, 5-FOA growth OD615, 2 d; at 50 µM; active compounds read high.

Structures are written as SMILES. Values without a mark were called inactive. Records with an inconclusive call do not appear. The source made the active and inactive calls.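 Rule for the calls, unless noted: active = growth inhibition above 25% in both replicates, a cutoff set 3 SD above the mean; inconclusive = above 25% in only one replicate; inactive = the rest.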

For `CCCOc1ccc(C(=O)NCCC(=O)NCCCC(=O)OCC)cc1`, the growth inhibition in experiment [1] was -14.6%; in experiment [2], -20.7%. Besides, the viability increase in experiment [3] is 0.2%. Besides, the viability (usually a read-out of living cells in per cent, often relative to untreated cells) in experiment [4] is 91.8%; in experiment [5] it was 104%. In addition, the inhibition (in general, the relative decrease from the control value, in per cent) in experiment [6] is 1.34%. For the same compound, the RAM network inhibition in experiment [7] was 0.47%.
As to `CCSCCOC(=O)C1=C(C)N(C)C(=O)NC1c1cc(OC)ccc1OC` (stereo unspecified), the growth inhibition in experiment [1] is 0.26%; in experiment [2] it was -2.77%. Further, in experiment [3], the viability increase was 1.05%. The values for the viability in experiment [4] and in experiment [5] were 94.2% and 93.8%, respectively. In addition, in experiment [6], the inhibition was 0.645%. For the same compound, in experiment [7], the RAM network inhibition is 2.69%.
For the compound `NS(=O)(=O)c1ccc(S(=O)(=O)NCCc2ccccc2)cc1`, the figures for the growth inhibition in experiment [1] and in experiment [2] were -4.76% and 8.78%, respectively. In addition, the viability increase in experiment [3] is 0.73%. In addition, the figures for the viability in experiment [4] and in experiment [5] were 93.3% and 94.9%, respectively. Also, the inhibition in experiment [6] is 1%. The RAM network inhibition in experiment [7] is 3.88%.
For the compound `O=C(Cn1ncc2c1-c1ccccc1OC2)Nc1nc2ccccc2s1`, the growth inhibition was -6.12% in experiment [1] and 18.7% in experiment [2]. Further, the viability increase in experiment [3] was -6.71%. Besides, the viability was 93.9% in experiment [4] and 84.5% in experiment [5]. Further, the inhibition in experiment [6] was 0.785%. Besides, the RAM network inhibition in experiment [7] was -2.15%.
`O=C(CCn1c(=O)sc2ccccc21)NCc1ccccc1`: the growth inhibition in experiment [1] was 4.34%; in experiment [2], -2.52%. For the same compound, the viability increase in experiment [3] was -0.79%. For the same compound, the viability is 107% in experiment [4] and 105% in experiment [5]. The inhibition in experiment [6] is 2%. In addition, the RAM network inhibition in experiment [7] is 2.7%.
With `CCOC(=O)N1CCN(C(=O)CS(=O)Cc2nc(-c3ccc(C)cc3)oc2C)CC1` (stereo unspecified), the growth inhibition in experiment [1] is -5.11%; in experiment [2], 7.44%. Moreover, in experiment [3], the viability increase was -1.59%. Moreover, the viability in experiment [4] is 89.3%; in experiment [5], 92.1%. Moreover, the inhibition in experiment [6] was 1.68%. In addition, the RAM network inhibition in experiment [7] is 7.07%.
As for `CCSc1nc2c([nH]c3ccccc32)c(=O)n1C`, the growth inhibition in experiment [1] was -14.2%; in experiment [2] it was -9.45%. For the same compound, the viability increase in experiment [3] is -4.7%. Moreover, the viability in experiment [4] is 105%; in experiment [5], 100%. Moreover, the inhibition in experiment [6] is 3.67%. The RAM network inhibition in experiment [7] is 0.53%.
As to `CN1C(=O)CC(N2CCN(c3ncccn3)CC2)C1=O` (stereo unspecified), the growth inhibition in experiment [1] is 1.35%; in experiment [2] it was -4.12%. Also, in experiment [3], the viability increase was 0.31%. For the same compound, the figures for the viability in experiment [4] and in experiment [5] were 103% and 100%, respectively. In experiment [6], the inhibition was 0.77%. In experiment [7], the RAM network inhibition is 5.07%.
For the compound `O=C(CCS(=O)(=O)c1cccc2nonc12)N1CCCc2ccccc21`, the growth inhibition in experiment [1] was -10.4%; in experiment [2] it was -22.1%. Moreover, in experiment [3], the viability increase was -4.61%. In addition, the results for the viability in experiment [4] and in experiment [5] were 92.8% and 92.9%, respectively. In addition, in experiment [6], the inhibition was 2.08%. In addition, the RAM network inhibition in experiment [7] is 8.49%.
For `Cc1noc(C(=O)NCc2cccnc2)c1Cl`, the growth inhibition in experiment [1] is -7.93%; in experiment [2], -8.18%. For the same compound, the viability increase in experiment [3] is 1.31%. Besides, the viability in experiment [4] was 110%; in experiment [5] it was 101%. The inhibition in experiment [6] is 0.865%. Also, the RAM network inhibition in experiment [7] was 5.93%.
For the compound `C=C(C)Cc1c(C)nc(-c2ccccc2)[nH]c1=O`, the growth inhibition in experiment [1] was -14%; in experiment [2] it was -14.1%. In experiment [3], the viability increase was 0.87%. In addition, the viability in experiment [4] was 99.7%; in experiment [5], 98.5%. For the same compound, the inhibition in experiment [6] was 1.76%. In addition, the RAM network inhibition in experiment [7] is 1.46%.
On to `COc1cc(OC)c(C2CC(=O)N3CN(C)CSC3=C2C#N)cc1OC` (stereo unspecified), for which the growth inhibition is 19.5% in experiment [1] and 60% (active) in experiment [2]. Besides, in experiment [3], the viability increase is -2.96%. Also, the viability was 99.3% in experiment [4] and 97.2% in experiment [5]. The inhibition in experiment [6] was 1.06%. The RAM network inhibition in experiment [7] was 9.58%.
For `CC1CCCN(C(=O)C2CCN(S(=O)(=O)c3cccc4cccnc34)CC2)C1` (stereo unspecified), the values for the growth inhibition in experiment [1] and in experiment [2] were 1.07% and 3.5%, respectively. Also, in experiment [3], the viability increase was -3.54%. In addition, the values for the viability in experiment [4] and in experiment [5] were 89.6% and 85.6%, respectively. In addition, in experiment [6], the inhibition is 1.04%. The RAM network inhibition in experiment [7] was 5.46%.
On to `CCCOc1ccc(N2CC(C(=O)Nc3ccccc3OC)CC2=O)cc1` (stereo unspecified), for which the results for the growth inhibition in experiment [1] and in experiment [2] were -15.6% and -6.16%, respectively. In addition, the viability increase in experiment [3] was 0.54%. Moreover, the viability in experiment [4] is 105%; in experiment [5] it was 93.7%. Also, in experiment [6], the inhibition was 0.11%. Besides, in experiment [7], the RAM network inhibition was 2.24%.
As for `c1ccc(CNc2nc3ccccc3[nH]2)cc1`, the figures for the growth inhibition in experiment [1] and in experiment [2] were -4.7% and 2.9%, respectively. For the same compound, the viability increase in experiment [3] was -5.29%. The viability was 75.8% in experiment [4] and 80.7% in experiment [5]. In addition, the inhibition in experiment [6] is 1.3%. Moreover, the RAM network inhibition in experiment [7] was 0.44%.
With `COc1ccc(C)cc1S(=O)(=O)NC1CCCCC1`, the growth inhibition in experiment [1] was -9.02%; in experiment [2], -4.09%. Moreover, the viability increase in experiment [3] was -0.23%. In addition, the viability in experiment [4] and in experiment [5] was 101% in each case. For the same compound, the inhibition in experiment [6] was 0.525%. Also, the RAM network inhibition in experiment [7] is 6.79%.
As for `CCCCOC(=O)Nc1nc(CC(=O)OCC)cs1`, the growth inhibition was -1.73% in experiment [1] and -4.89% in experiment [2]. Further, the viability increase in experiment [3] is 1.05%. Moreover, the viability is 92.2% in experiment [4] and 95.7% in experiment [5]. Moreover, the inhibition in experiment [6] is -0.45%. The RAM network inhibition in experiment [7] was 1.89%.
Take `Cc1ccc2[nH]c(=O)c(-c3noc(C(C)C)n3)cc2c1`: the growth inhibition in experiment [1] was -11.9%; in experiment [2], -1.75%. The viability increase in experiment [3] was -2.88%. Also, the viability in experiment [4] was 114%; in experiment [5], 96.5%. Moreover, the inhibition in experiment [6] is 0.48%. Also, the RAM network inhibition in experiment [7] was 5.62%.
